# KCNQ1 block – inhibitors of human KCNQ1 channel, primary screen, cell-based, thallium flux, high-throughput. Potassium voltage-gated channel subfamily KQT member 1 (Homo sapiens), P51787. CHO-K1 KCNQ1, FluxOR thallium flux fluorescence; active compounds read high. B-score at 10 µM. actives 1.3% (n = 310,000). AID 2642, 2010;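 active = compounds whose thallium flux B-score, printed positive for inhibition, exceeds three library SD while starting fluorescence stays within three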;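 also: channel opened by potassium depolarization with thallium stimulus after 20 min compound exposure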
# KCNK9 block – KCNK9 potassium channel inhibitors, primary screen, HEK293 cells, thallium flux; FluxOR thallium flux fluorescence; active compounds read low; B-score at 10 µM; actives 1.2% (n = 310,000); Potassium channel subfamily K member 9 (Homo sapiens), Q9NPC2;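 active = ratio B-score over 3 SD below the library mean, with starting fluorescence within 5 SD of its mean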;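 also: negative B-score means less thallium flux so channel inhibition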
# KCNQ1 act – potentiators or activators of KCNQ1 channel, primary screen, cell-based, thallium flux, high-throughput. Potassium voltage-gated channel subfamily KQT member 1 (Homo sapiens), P51787. actives 0.35% (n = 310,000). CHO-K1 KCNQ1, thallium flux FluxOR fluorescence; active compounds read high. B-score at 10 µM. AID 2648, 2010;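 active = fluorescence ratio B-score, a plate-corrected score, at least three library SD, with initial intensity B-score within 5 SD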
#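 assay system = CHO-K1 cells stably expressing KCNQ1 | medium = assay buffer, equal DMSO in all wells | timing = 37 °C overnight plating, 90-min dark dye load, 20-min compound pretreatment | measured by = kinetic FluxOR thallium fluorescence, 10-s 1-Hz baseline, 110-s post-stimulus read | measure = fluorescence change relative to baseline, converted to B score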
# hERG protect – hERG rescue from dofetilide block, primary screen, cell-based, CHO-hERG, FluxOR thallium flux, dofetilide IC70; actives 0.51% (n = 310,000); activation (rescue from dofetilide block), less the hit threshold, % at 10 µM; dofetilide IC70 present; Voltage-gated inwardly rectifying potassium channel KCNH2 (Homo sapiens), Q12809;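 active = activation above the mean of controls blocked by dofetilide plus 5 SD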;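 also: thallium influx through hERG after potassium depolarization seen as dye fluorescence rise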
# KCNK3 inh – human KCNK3 channel inhibitors, primary screen, CHO cells, FluxOR thallium flux, B-score. Potassium channel subfamily K member 3 (Homo sapiens), O14649. FluxOR fluorescence; active compounds read low. B-score at 10 µM. actives 0.84% (n = 340,000);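 active = B-score under library mean minus 4 SD, starting fluorescence ratio at most library mean plus 5 SD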;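 also: more negative B-score means stronger inhibition of thallium flux through KCNK3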
# Target sequence (O14649 whole entry, looked up): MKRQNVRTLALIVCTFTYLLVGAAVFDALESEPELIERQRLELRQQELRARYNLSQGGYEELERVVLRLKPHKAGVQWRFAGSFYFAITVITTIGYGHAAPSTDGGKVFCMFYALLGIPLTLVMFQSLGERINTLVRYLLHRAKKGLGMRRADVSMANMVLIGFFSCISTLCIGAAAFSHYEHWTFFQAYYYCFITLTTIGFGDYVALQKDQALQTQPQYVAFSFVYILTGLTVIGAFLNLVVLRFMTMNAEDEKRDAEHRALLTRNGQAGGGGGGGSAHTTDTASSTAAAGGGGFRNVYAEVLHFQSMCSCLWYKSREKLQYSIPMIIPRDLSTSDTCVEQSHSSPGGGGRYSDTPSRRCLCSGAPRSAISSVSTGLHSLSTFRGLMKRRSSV
# A number is an active result; 0 = inactive; - = no result given. An excerpt weighted towards active compounds, which were near 3.1% of everything screened.
SMILES,KCNQ1 block,KCNK9 block,KCNQ1 act,hERG protect,KCNK3 inh
Cc1ccc(Cl)cc1N1CCN(Cc2nc3c(c(=O)[nH]c(=O)n3C)n2CCc2ccccc2)CC1,0,0,0,0,0
COc1ccc(C(C)NCCC(c2ccc(OC(C)C)cc2)c2ccccc2OC)cc1 (stereo not drawn),6,0,0,0,0
Cc1cc(Nc2ccccc2)nc(-c2ccccc2O)n1,0,0,0,0,0
CCCNC(=O)N(C)c1nncnc1C(=O)NC,0,0,0,11.2,0
Cc1cc(-c2onc3ccc(Cl)cc23)ccc1O,0,0,0,0,0
COc1cc(C2Nc3cc(C)c(C)cc3NC3=C2C(=O)CC(C)(C)C3)ccc1OC(C)=O (stereo not drawn),0,0,0,0,0
CCCn1c(=N)n(CC(=O)C(C)(C)C)c2ccccc21,6,0,0,0,0
NC(=O)/C(=C/c1cccnc1)NC(=O)c1ccccc1,0,0,0,0,0
Cc1ccc(S(=O)(=O)N2CCCCC2)cc1NC(=O)Cn1ncc(Cl)c(Cl)c1=O,-,-,-,-,0
Cc1cccc(N2CCN(C(=O)CCCn3c(=O)c4cccn4c4cccnc43)CC2)c1C,0,0,0,0,0
COc1ccc(N=Nc2nc(-c3ccccc3)c(-c3ccccc3)[nH]2)cc1,6,0,0,0,0
CCOc1nc(Nc2ccc(F)cc2)nc(N2CCN(c3ccc(OC)cc3)CC2)n1,0,0,0,0,0
NC(=O)CC(NC(=O)c1ccc(Br)cc1)c1ccc(N2CCCCCC2)c([N+](=O)[O-])c1 (stereo not drawn),0,0,0,0,0
O=C1C2CC=CCC2C(=O)N1c1ccc(Cc2ccncc2)cc1 (stereo not drawn),0,0,0,5.0,0
COc1ccc(-c2csc(NC(=O)C3CCCCN3S(=O)(=O)c3ccccc3)n2)cc1 (stereo not drawn),0,0,151,0,0
O=C(NCC(=O)N(Cc1ccccc1)C(C(=O)NC1CCCCC1)c1ccco1)c1ccco1 (stereo not drawn),0,0,0,0,0
CCOC(=O)c1c(NC(=O)CSc2nnnn2C)sc(CC)c1C,0,-6.8,0,0,0
CCN(CC)c1ccc(/C=N\NC(=O)c2cccc3cc[nH]c23)cc1,0,0,0,0,0
CCOC(=O)c1[nH]c(C=O)c(C(=O)OCC)c1C,0,0,13,4.9,0
CC(C)Oc1ccc(CNC(=O)CCCN2C(=O)C(c3ccccc3)Oc3cccnc32)cc1 (stereo not drawn),0,0,0,0,0
Cc1cccc(NC(=O)N2CCCC(CNC(=O)c3ccccc3Cl)C2)c1C (stereo not drawn),0,0,0,0,0
COc1ccc(S(=O)(=O)n2nc(OC(=O)c3ccccc3Br)cc2N)cc1,0,0,0,0,-9.1
Cc1ccc(OCC(=O)Nc2oc(-c3ccccc3)c(-c3ccccc3)c2C#N)cc1,6,0,0,0,0
O=C(COc1ccc(Br)cc1)Nc1ccccc1N1CCCC1,0,0,0,0,0
Cc1ccc2c(c1)[nH]c1c(N3CCN(Cc4ccccc4)CC3)ncnc12,0,0,0,0,0
SMILES,KCNQ1 block,KCNK9 block,KCNQ1 act,hERG protect,KCNK3 inh
CCc1cc(C(=O)NC2CCCc3c2cnn3-c2cccc(C)c2C)n(C)n1 (stereo not drawn),11,0,0,0,-
CCOC(=O)Nc1sc2c(c1C(N)=O)CCC(C)C2 (stereo not drawn),0,0,0,0,0
O=C(Nc1ccc(Cl)cc1)Nc1nnc(SCc2ccccc2)s1,6,0,0,0,0
c1ccc(Nc2scc(-c3ccccc3)[n+]2Cc2ccco2)cc1,0,0,0,0,0
COCCNC(=O)Cn1cnc2sc(C)c(S(=O)(=O)N3CCC(C)CC3)c2c1=O,0,0,0,0,0
O=C(Nc1cccc(Cl)c1)OCCOCCOC(=O)Nc1cccc(Cl)c1,-,-,-,-,0
Cc1cc2c(=Cc3ccc(N(C)C)cc3)c3ccccc3n2[n+]1C,-,-,-,-,-10
Cc1ccc(C(=O)NNC(=O)CCCCC(=O)NNC(=O)c2ccc(C)cc2)cc1,0,0,9,0,0
COc1ccc(CC(=O)Nc2oc(-c3ccccc3)c(-c3ccccc3)c2C#N)cc1OC,0,0,0,0,0
CC(C)C[C@@H](CO)N1CCN(Cc2cccc(C#N)c2)CCC1=O,0,0,0,0,0
COc1cccc(/C=C/c2nc(C#N)c(NCC(C)C)o2)c1,0,0,0,0,0
CCC(=O)N(CCc1ccccc1)Cc1cc2cc3c(cc2[nH]c1=O)OCO3,0,0,0,0,0
O=C(NC1CC1)C1CCC(=O)N1C1CCCC1 (stereo not drawn),0,0,0,5.2,0
CCCCCCCCCCC[N+](C)(C)CC/C=C1/c2ccccc2Sc2ccc(Cl)cc21,0,0,9,0,0
CC(Sc1nnc2ccccn12)C(N)=O (stereo not drawn),0,0,0,5.0,0
Cc1ccc(-c2cc(C(=O)Nc3cc(C)ccc3O)no2)cc1,0,-7.8,0,0,0
COc1ccc(N2C(C(C)=O)=NN(c3ccccc3)C2c2cccs2)cc1 (stereo not drawn),7,0,0,0,0
c1ccc(Nc2ncnc3sc4c(c23)CCC4)cc1,0,0,0,5.2,0
Cc1onc(-c2c(Cl)cccc2Cl)c1C(=O)n1nnc2ccccc21,0,0,0,4.8,-
CC(O)C(NS(=O)(=O)c1ccc(Cl)cc1)C(=O)OCC(=O)c1ccc2c(c1)NC(=O)CO2 (stereo not drawn),-,-,-,-,0
Cc1ccc(Cl)cc1N1CCN(Cc2nnnn2C2CCCCC2)CC1,0,0,0,0,-10.9
CCO/C(C)=C1/SC(=S)NC1=O,0,0,0,0,0
COc1ccccc1C(=O)N/C(=C\c1ccc2c(c1)OCO2)C(=O)NCCc1nc2ccccc2[nH]1,0,0,0,0,0
COc1cc(/C=C2/CC/C(=C/c3ccc(O)c(OC)c3)C2=O)ccc1O,0,-7.4,0,0,-9.1
CCCC(=O)n1nc(-c2ccc(C)cc2)nc1NCc1ccco1,0,0,10,0,0
SMILES,KCNQ1 block,KCNK9 block,KCNQ1 act,hERG protect,KCNK3 inh
O=C(Nc1nc(-c2cccc([N+](=O)[O-])c2)cs1)C(c1ccccc1)c1ccccc1,11,0,0,0,0
Cc1cccc(C)c1OCC(=O)Nc1ccc(N2CCOCC2)cc1,0,0,0,0,0
CCOc1ccc(C(=O)COC(=O)c2c(-c3ccccc3)noc2C)cc1,0,0,0,0,0
O=C(C[n+]1ccc(-c2cc(C(=O)Nc3cccc(C(F)(F)F)c3)c3ccccc3n2)cc1)c1cccc([N+](=O)[O-])c1,7,0,0,0,0
Cc1ccccc1NC1=C/C(=N\S(=O)(=O)c2ccc(C(=O)O)cc2)c2ccccc2C1=O,0,0,0,6.1,0
O=C(C1CC(c2ccc(F)cc2)=NO1)N1CCc2ccccc2C1 (stereo not drawn),0,0,0,0,0

# Screens deposited in PubChem BioAssay by Johns Hopkins Ion Channel Center.
